This is an account of results in the RNAGym collection of RNA variant scans (doi:10.1126/science.aae0568).

Fewer inactive variants are shown than the library holds.

B1: tRNA (parent)
chain: GUUCCGUUGGCGUAAUGGUAACGCGUCUCCCUCCUAAGGAGAAGACUGCGGGUUCGAGUCCCGUACGGAACG

This data set covers variants of B1. Nature of the data set: yeast fitness relative to wild type (ratio to wild type); higher = fitter; tRNA-Arg(CCU), competitive growth, 37 C, YPD. Summed up:
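For this measurement, the tRNA-Arg(CCU) gene was varied by chemical synthesis at a 3% per-site mutation rate across 69 sites, and each variant was placed at the native genomic locus in Saccharomyces cerevisiae. The pooled strains went through a 24-hour competition in YPD at 37°C in six parallel replicates, with amplicons from start and end populations read by 100-nucleotide paired-end sequencing. Darwinian fitness relative to wild type followed from the change in each genotype's frequency. Genotypes needed ≥ 100 starting reads, and estimates < 0.5 were set to 0.5.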
As to A20U C30G C33U G58C, the yeast fitness is not above 0.5.
Consider G10C C27A, for which the yeast fitness came to 0.593.
In the case of A21C U32A C46A U64A A65C, the yeast fitness was not above 0.5.
Next, G9C C24G C33G U35A G48C C66A: not above 0.5; G12C G48C: 0.787; C11U U26G: 0.856.
Next, G12A A15U G51A A65U: not above 0.5.
Under C11A A15C C24G C61A A69C stands not above 0.5.
For the variant U3C U59A, the yeast fitness was found to be 0.846.
Under C5U C22U C31U C49A U59C stands not above 0.5; under A14U A15G A65G, not above 0.5.
Consider A43U G63C, for which the yeast fitness was found to be 0.589.
Under G9C U28G C29U C49U U54A C55U A70C stands not above 0.5; under U13C G38C A43C G51C G56C A69G, not above 0.5.
Next, G23C C29U: 0.604.
Next, C34G G44C G58C G68U: not above 0.5; C27G C49U C62U A65U: not above 0.5.
On to G39C G44C G52C G56A, for which the yeast fitness was not above 0.5.
Under C22A C27G G68U stands not above 0.5.
Under A45U C66U G68A stands 0.665; under C31G A65U, 0.799; under U7G U32C C46G, 0.62.
Next, A20C U28C C30A G44C A45G C55A: not above 0.5; U2G U64C: 0.841; G9C G39C: 0.64.
Turning to C5G A57U, the yeast fitness stood at 0.735.
As for G10C C29U, the yeast fitness is 0.589.
Under C4U C24U A69C stands 0.677.
Take C33A A45U C66A: the yeast fitness is not above 0.5.
Under C5G C24U C31A stands not above 0.5; under U3A A14U A37G A57C, not above 0.5.
C4G G9C G10A C24U: the yeast fitness is not above 0.5.
Consider U16C C22U U47A C60G C62A, for which the yeast fitness was not above 0.5.
For the variant A40G C49U G67A, the yeast fitness is not above 0.5.
Under C31U C55G U59A stands not above 0.5; under G9A C30A G38A A42C C61U, not above 0.5; under A21U C30U G48A G67C A69U, not above 0.5.
Under A20U G39A G51C C55G stands not above 0.5; under G58A A70G, 0.949; under U8A C34U A36G A45U U64A, not above 0.5.
Next, C27U A57U: 0.668.
Take A14G A40C: the yeast fitness was 1.
Next, C29A C30A: 0.591; A14C C27U C31U C33A C55U: not above 0.5.
Under A15G C55U G56A stands 0.58.
Next, U19A C60U: 0.819.
As to C4G G12A C24U, the yeast fitness was not above 0.5.
With A20C A43U G56A, the yeast fitness worked out at 0.656.
Under A21U G39C stands 0.574; under C11U C24G C62G, not above 0.5.
Under C11U C46U C49U G67C stands not above 0.5; under U2A A21G C29U A40U A69U, 0.59.
Under G10C C11G A45U stands not above 0.5; under U19C C22U G44C, 0.551.
With C11G C30G C34A A37C C46U, the yeast fitness was not above 0.5.
Next, G18C A37C C49G: 0.663; C5A A42U G67A: not above 0.5.
Under U32C G39C G67C stands not above 0.5; under G10C C24U C29G, 0.638.
Next, U2A C11A C24G U47G: not above 0.5.
As for C5U C29G G68A, the yeast fitness is not above 0.5.
Regarding G10U G17A C29G C55G C60U, the yeast fitness is not above 0.5.
Take A15C C33G G38C C62A: the yeast fitness came to 0.551.
Next, U3C U16G U19A A43C A57U: not above 0.5.
Under C49U G51C C55A stands 0.618.
For the variant U7C U16G G17A C49U U59C C62A, the yeast fitness was not above 0.5.
Under A37U G44C stands 0.784.
Under A15C C27G G39C U47A A69U stands not above 0.5; under G6A A36G C60G C66U, not above 0.5; under A15G C24G C66G, not above 0.5.
Next, C11G C31U C61G: 0.64.
With U26A C49G C61A, the yeast fitness was not above 0.5.
Next, U2G C5A U19A C30G A43C A69C: 0.537; U26C C31U C46A G48C A57U: 0.649.
In the case of C31A C61A, the yeast fitness is not above 0.5.
Under G6C U16A C30A A69U stands not above 0.5.
In the case of C22G C29G C46U A70U, the yeast fitness came out at 0.592.
Next, A15U U26A C60U G67A: not above 0.5; G12A G23A U35G G58A: not above 0.5.
Under G6A C24U G48C stands 0.618; under C29U A37G, 0.729; under C29G C61G C66G, 0.558.
Next, G6C C61U: 0.726.
In the case of U2A G9A C33U G38C A40U A42C, the yeast fitness is not above 0.5.
Under U19A A36U C61U stands not above 0.5.
As to C4A U7C G41A C49A, the yeast fitness turned out to be 0.504.
Next, A15C A21G C27G: not above 0.5.
Next, C4G U28G C30A A43C C61G A65G: not above 0.5; C33U A36U G51C A69U: 0.551; A40G C46U: 0.918.
Regarding U7A U8A U35C, the yeast fitness came to 0.601.
Under U26A G63C stands 0.683; under U2A C30U U32A C62G, not above 0.5; under U2G C4U U7G C11G A15C G18A C55U, 0.75.
For the variant U35G A69U, the yeast fitness came to 0.769.
Next, U7C G25A: 1.04; A57G U64G: 0.841; C5U C22A A42C C55G A57C C62U: not above 0.5.
U13A A21C C24A G25C C49U: the yeast fitness was not above 0.5.
With G10A A15U G17C A45U C49G A70U, the yeast fitness was not above 0.5.
Under G18A C30G A36C G44C stands not above 0.5; under C5U C11U C46U G51A C66U, not above 0.5; under G17A C33U U59G, 0.501.
Take C5A G12C U47C: the yeast fitness was not above 0.5.
A14U C29A U54A U59A: the yeast fitness is 0.574.
In the case of U26C G44A A70U, the yeast fitness amounted to 0.657.
Next, U7G G25C A40U: 0.556; G12A C46U: 0.9.
Next, C11A U19G A36G C62A A69C: not above 0.5; C5U A15C G18A U35C A42G C49A: 0.586; U2G A37C C61U G67A: not above 0.5.
Next, C11U C24A C34U A37U G39C A40U G52A C55G: not above 0.5.
Turning to U19C A65G G68U, the yeast fitness turned out to be 0.583.
Under C27A C34G A40G A65G stands 0.799; under C5A C27U G38A, 0.565.
Next, U13C C61G: 0.609; U19A A21U C24A U28C: not above 0.5; U7C C31U: 0.954.
Under C22A U28G C49A C61A stands not above 0.5.
For A15U U19A A45C C55U A57U, the yeast fitness was 0.583.
Next, C5G C34G G38C G68C: not above 0.5; U7G C29U C31U G38C A70G: not above 0.5.
For the variant G17U G67C, the yeast fitness stood at 0.798.
Next, G18C G50U U53A: not above 0.5; C24U U47C G48A C62G A69U: not above 0.5; G9A C33G A42C C49U C55G: 0.729.
Next, G48A A70G: 1.12.
For the variant G12A A15C C46G, the yeast fitness was 0.567.
Under C24U A37U C46A A70U stands not above 0.5.
In the case of A14C U35C A65G, the yeast fitness amounted to 0.525.
Under C4U A37U C49U stands 0.563.
Take C4U G18C G38A A40C A65G: the yeast fitness was not above 0.5.
Next, C11G A36U U54A U64C A69U: not above 0.5; C11U C27G G48C C49G: not above 0.5; A14U G23A C29G C46A C55G A57U C62U: not above 0.5.
Next, U8C A43U: 1.03.
Next, A15U A21G C24U C33U A40C A43C C49U C55U C61U: not above 0.5.
Take C27A G41C A43C A45U: the yeast fitness was not above 0.5.
Take U3C A57C A65U: the yeast fitness was not above 0.5.
With U28G G51C U64A C66U A69C, the yeast fitness was found to be 0.583.
Under C22A A40U A43C G48A A69U stands not above 0.5; under G17C A20G, 0.553; under G10C A14U U19A C22U U47C, not above 0.5.
As to U8C A40U, the yeast fitness came to 0.903.
Turning to C5G G18A G25A C61A, the yeast fitness was not above 0.5.
Take C4A U13A A21G G58C G68A: the yeast fitness amounted to 0.607.
Under C34U A37U C46A G51A A65U stands not above 0.5; under C27U A40C G58A A70C, 0.511; under U13A G56A C61G A70G, not above 0.5.
Next, U7G G39C A70U: 0.553; A14U C27A C62G: 0.667.
Under C29G U53C C61G G67A A69C stands not above 0.5; under U7C G38A, 0.881; under C4U C27G A45C C55U, 0.559.
Take C5G A57G C66A: the yeast fitness turned out to be 0.564.
Under C24G U28G A45C U47C U64A stands 0.6.
Next, C4A U47A C61U: 0.545; A20G C22A C34G C46U G63A: not above 0.5; C11A C33G C34G C61A: not above 0.5.
Next, A36C: 0.705; A20U A21G C22A G48A C49G: not above 0.5.
On to A21U A36G A40C A69U, for which the yeast fitness is not above 0.5.
Under U13G A20U C22U C24A A45G C55U stands not above 0.5.
For C5A U16C A21C C33U A40G G63C, the yeast fitness was not above 0.5.
Next, A15G G18A C49U: 0.669; A21U A36C G38C: not above 0.5; A15U G58A: 1.
